For 17 compounds, IC50 results are on record in ChEMBL document CHEMBL4387788, “Brominated Azaphilones from the Sponge-Associated Fungus Penicillium canescens Strain 4.14.6a” (J Nat Prod, 2019).

For one experiment, the system named is L5178Y. Briefly: Cytotoxicity against mouse L5178Y cells assessed as reduction in cell viability incubated for 72 hrs by MTT assay. It counts as functional, cell-based. In a few lines: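 MTT assay on L5178Y mouse lymphoma cells. Kahalalide F was the positive control; 0.1% ethylene glycol monomethyl ether in DMSO was the negative control.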
Another experiment has as its system A2780. Briefly: Cytotoxicity against human A2780 cells assessed as reduction in cell viability incubated for 72 hrs by MTT assay. The conditions noted are these: A2780, 72 h. The experiment is classed as functional, cell-based. The procedure, abridged:
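A2780 human ovarian cancer cells were seeded at 9500 cells/well and, after 24 h, exposed to 3.6-fold serial dilutions of compound for 72 h. MTT (5 mg/mL in PBS) was added, and the formazan was dissolved in DMSO. Absorbance was read at 544 and 690 nm. Cisplatin was the positive control and 0.9% sodium chloride the negative control.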

On to `COC(=O)c1c(O)cc(OC)c(Cl)c1Oc1c(C)cc(OC)cc1OC`, for which the half-inhibitory concentration (IC50) with L5178Y and in the experiment on A2780 was > 10 µM in each case.
On to `COc1cc(C[C@]23COC(/C=C/C=C/C=C/C(=O)O)=CC2=C(Br)C(=O)[C@](C)(OC(=O)C[C@H](O)C[C@@H](C)O)C3=O)c(C(C)=O)c(O)c1O`, for which the results for the half-maximal inhibitory concentration (IC50) in the experiment with L5178Y and in the experiment with A2780 were 13.9 µM and 37 µM, respectively.
In the case of `COC1=CC(=O)C[C@@H](C)[C@]12Oc1cc(OC)cc(OC)c1C2=O`, the concentration for half-maximal inhibition (IC50) in the experiment with L5178Y and with A2780 was > 10 µM throughout.
`COc1cc(C[C@]23COC(/C=C/C=C/C=C/C(=O)O)=CC2=C(Br)C(=O)[C@@](C)(OC(=O)C[C@H](O)C[C@@H](C)O)C3=O)c(C(C)=O)c(O)c1O`: the IC50 was 8.9 µM in the experiment on L5178Y and 2.7 µM in the experiment with A2780.
On to `COC(=O)c1c(O)cc(OC)c(Cl)c1Oc1c(C)cc(O)cc1OC`, for which the IC50 with L5178Y and in the experiment with A2780 was > 10 µM in each case.
On to `C=C(C)C1(O)OC(=O)C=C1OC` (stereo not drawn) [PENICILLIC ACID], for which the IC50 with L5178Y was 8.9 µM; in the experiment with A2780, > 10 µM.
As to `COC1=CC(=O)C[C@@H](C)[C@]12Oc1c(Cl)c(OC)cc(OC)c1C2=O` [GRISEOFULVIN], the IC50 in the experiment on L5178Y and in the experiment on A2780 was > 10 µM each time.
With `COc1cc(O)c(C(=O)c2c(C)cc(O)cc2OC)c(O)c1Cl`, the concentration for half-maximal inhibition (IC50) in the experiment on L5178Y and with A2780 was > 10 µM throughout.
In the case of `CC1(C)C=Cc2cc3c(cc2O1)c(C[C@@H]1NC(=O)C2=CCCN2C1=O)c1n3C=CC1(C)C`, the IC50 with L5178Y and in the experiment with A2780 was > 10 µM each time.
In the case of `COC(=O)Cc1cc(O)cc(O)c1C(C)=O`, the IC50 with L5178Y and in the experiment on A2780 was > 10 µM throughout.
Take `COc1cc(O)c(C(=O)c2c(C)cc(O)cc2OC)c(O)c1`: the IC50 in the experiment with L5178Y and with A2780 was > 10 µM in each case.
Take `C/C=C1\NC(=O)[C@H](Cc2ccccc2)NC(=O)[C@@H](C(C)C)NC(=O)[C@@H]([C@@H](C)CC)NC(=O)[C@H](NC(=O)[C@H](NC(=O)[C@H](CCCN)NC(=O)[C@H]2CCCN2C(=O)[C@H](NC(=O)[C@@H](NC(=O)[C@@H](NC(=O)[C@H](NC(=O)CCCC(C)C)C(C)C)[C@@H](C)O)C(C)C)C(C)C)[C@@H](C)CC)[C@@H](C)OC(=O)[C@H](C(C)C)NC1=O`: the IC50 with L5178Y amounted to 4.3 µM.
Consider `COc1cc(O)cc(C)c1C(=O)c1c(O)c(Cl)c(OC)c(Cl)c1O`, for which the IC50 in the experiment with L5178Y and in the experiment on A2780 was > 10 µM in each case.
As to `COC(=O)Cc1cc(OC)cc(O)c1C(C)=O`, the IC50 in the experiment with L5178Y and with A2780 was > 10 µM throughout.
Turning to `COC(=O)[C@@]12C(O)=C(C)C(=O)[C@]1(C)C(C)=C[C@H]1[C@]34CC[C@H](OC(C)=O)C(C)(C)[C@H]3[C@H](C[C@@]12C)OC4=O`, the concentration for half-maximal inhibition (IC50) in the experiment on L5178Y and in the experiment on A2780 was > 10 µM throughout.
On to `Cc1cc(O)cc2oc3cc(O)cc(O)c3c(=O)c12` [NORLICHEXANTHONE], for which the IC50 in the experiment on L5178Y and in the experiment on A2780 was > 10 µM throughout.
In the case of `COc1cc(O)c2c(=O)c3c(C)cc(O)cc3oc2c1`, the IC50 in the experiment with L5178Y and with A2780 was > 10 µM throughout.
